According to ChEMBL document CHEMBL1629506, “Design, synthesis and structure-activity relationship study of novel pyrazole-based heterocycles as potential antitumor agents” (Eur J Med Chem, 2010):

Tested on: Rattus norvegicus
Test: Antiestrogenic activity in Sprague-Dawley rat assessed as reduction in estradiol induced uterine weight upto 0.06 ug, po after 8 days
Assay type: functional
Parameters: scale not given: the % may be the effect or the level left
Settings: not given
Outline: (§1)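 Immature ovariectomized female Sprague-Dawley rats (~55 g), groups of 12. Estradiol 0.03–0.05 given s.c. daily for 7 days, with test compound or letrozole reference at various doses up to 0.06 per animal, given orally in 0.5% carboxymethylcellulose. Controls received estradiol alone. Uterine weights were taken on day 8 and group means expressed as % reduction versus estradiol-only controls. Potency was taken relative to letrozole.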

SMILES	Activity
N#Cc1c(C(=O)/C=C/N2CCOCC2)nn(-c2ccccc2)c1-c1ccccc1	43.43%
CC(=O)c1nn(-c2ccccc2)cc1C(=O)c1nn(-c2ccccc2)c(-c2ccccc2)c1C#N	32.45%
N#Cc1c(-c2nnc(-c3nn(-c4ccccc4)c(-c4ccccc4)c3C#N)c3nn(-c4ccc(Cl)cc4)cc23)nn(-c2ccccc2)c1-c1ccccc1	43.41%
N#Cc1ccc(C(c2ccc(C#N)cc2)n2cncn2)cc1 [LETROZOLE]	21.65%

Tested on: OVCAR-3
Test: Growth inhibition of human OVCAR3 cells after 48 hrs by sulforhodamine B assay
Assay type: functional
Settings: OVCAR-3, 48 h
Outline: (§2)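 Cells were plated at 5000–40,000 cells/well, depending on doubling time, and preincubated 24 h at 37 °C in 5% CO2. Time-zero plates were TCA-fixed at drug addition. Compounds were dissolved in DMSO and tested at five concentrations (10-fold or ½-log dilutions) for 48 h. Cells were fixed with cold TCA, stained with 0.4% sulforhodamine B and read at 515 nm. GI50 was taken as the concentration giving 50% growth.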

SMILES	GI50
N#Cc1c(C(=O)/C=C/N2CCOCC2)nn(-c2ccccc2)c1-c1ccccc1	21.5 µM
CC(=O)c1nn(-c2ccccc2)cc1C(=O)c1nn(-c2ccccc2)c(-c2ccccc2)c1C#N	66.8 µM
N#Cc1c(-c2nnc(-c3nn(-c4ccccc4)c(-c4ccccc4)c3C#N)c3nn(-c4ccc(Cl)cc4)cc23)nn(-c2ccccc2)c1-c1ccccc1	95.8 µM
N#Cc1ccc(C(c2ccc(C#N)cc2)n2cncn2)cc1 [LETROZOLE]	5.87 µM

Tested on: OVCAR-4
Test: Growth inhibition of human OVCAR4 cells after 48 hrs by sulforhodamine B assay
Assay type: functional
Settings: OVCAR-4, 48 h
Outline: as §2

SMILES	GI50
N#Cc1c(C(=O)/C=C/N2CCOCC2)nn(-c2ccccc2)c1-c1ccccc1	62.8 µM
CC(=O)c1nn(-c2ccccc2)cc1C(=O)c1nn(-c2ccccc2)c(-c2ccccc2)c1C#N	69.8 µM
N#Cc1c(-c2nnc(-c3nn(-c4ccccc4)c(-c4ccccc4)c3C#N)c3nn(-c4ccc(Cl)cc4)cc23)nn(-c2ccccc2)c1-c1ccccc1	43.8 µM
N#Cc1ccc(C(c2ccc(C#N)cc2)n2cncn2)cc1 [LETROZOLE]	0.88 µM

Tested on: not listed separately
Test: Acute toxicity in mouse after 24 hrs
Assay type: organism-based
Settings: in vivo
Outline: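 Adult mice of both sexes, acclimatized 1 week (12 h light/dark, 21–23 °C), fasted 12 h before dosing. 30 mice in 6 groups of 5 each got a single oral gavage dose, at different dose levels, of a fine-powder aqueous suspension. LD50 was determined, with values as group means of five mice.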

SMILES	LD50 at 24 h
N#Cc1c(C(=O)/C=C/N2CCOCC2)nn(-c2ccccc2)c1-c1ccccc1	463 mg/kg
CC(=O)c1nn(-c2ccccc2)cc1C(=O)c1nn(-c2ccccc2)c(-c2ccccc2)c1C#N	324 mg/kg
N#Cc1c(-c2nnc(-c3nn(-c4ccccc4)c(-c4ccccc4)c3C#N)c3nn(-c4ccc(Cl)cc4)cc23)nn(-c2ccccc2)c1-c1ccccc1	112 mg/kg
N#Cc1ccc(C(c2ccc(C#N)cc2)n2cncn2)cc1 [LETROZOLE]	253 mg/kg

Tested on: OVCAR-5
Test: Growth inhibition of human OVCAR5 cells after 48 hrs by sulforhodamine B assay
Assay type: functional
Settings: OVCAR-5, 48 h
Outline: as §2

SMILES	GI50
N#Cc1c(C(=O)/C=C/N2CCOCC2)nn(-c2ccccc2)c1-c1ccccc1	90.8 µM
CC(=O)c1nn(-c2ccccc2)cc1C(=O)c1nn(-c2ccccc2)c(-c2ccccc2)c1C#N	34.8 µM
N#Cc1c(-c2nnc(-c3nn(-c4ccccc4)c(-c4ccccc4)c3C#N)c3nn(-c4ccc(Cl)cc4)cc23)nn(-c2ccccc2)c1-c1ccccc1	> 100 µM
N#Cc1ccc(C(c2ccc(C#N)cc2)n2cncn2)cc1 [LETROZOLE]	1.62 µM

Tested on: NCI/ADR-RES
Test: Growth inhibition of human NCI/ADR-RES cells after 48 hrs by sulforhodamine B assay
Assay type: functional
Settings: not given
Outline: as §2

SMILES	GI50
N#Cc1c(C(=O)/C=C/N2CCOCC2)nn(-c2ccccc2)c1-c1ccccc1	> 100 µM
CC(=O)c1nn(-c2ccccc2)cc1C(=O)c1nn(-c2ccccc2)c(-c2ccccc2)c1C#N	> 100 µM
N#Cc1c(-c2nnc(-c3nn(-c4ccccc4)c(-c4ccccc4)c3C#N)c3nn(-c4ccc(Cl)cc4)cc23)nn(-c2ccccc2)c1-c1ccccc1	7.46 µM
N#Cc1ccc(C(c2ccc(C#N)cc2)n2cncn2)cc1 [LETROZOLE]	1.16 µM

Tested on: MDA-MB-435
Test: Growth inhibition of human MDA-MB-435 cells after 48 hrs by sulforhodamine B assay
Assay type: functional
Settings: MDA-MB-435, 48 h
Outline: as §2

SMILES	GI50
N#Cc1c(C(=O)/C=C/N2CCOCC2)nn(-c2ccccc2)c1-c1ccccc1	> 100 µM
CC(=O)c1nn(-c2ccccc2)cc1C(=O)c1nn(-c2ccccc2)c(-c2ccccc2)c1C#N	> 100 µM
N#Cc1c(-c2nnc(-c3nn(-c4ccccc4)c(-c4ccccc4)c3C#N)c3nn(-c4ccc(Cl)cc4)cc23)nn(-c2ccccc2)c1-c1ccccc1	9.2 µM
N#Cc1ccc(C(c2ccc(C#N)cc2)n2cncn2)cc1 [LETROZOLE]	0.067 µM

Tested on: MDA-MB-231
Test: Growth inhibition of human MDA-MB-231cells after 48 hrs by sulforhodamine B assay
Assay type: functional
Settings: MDA-MB-231, 48 h
Outline: as §2

SMILES	GI50
N#Cc1c(C(=O)/C=C/N2CCOCC2)nn(-c2ccccc2)c1-c1ccccc1	> 100 µM
CC(=O)c1nn(-c2ccccc2)cc1C(=O)c1nn(-c2ccccc2)c(-c2ccccc2)c1C#N	> 100 µM
N#Cc1c(-c2nnc(-c3nn(-c4ccccc4)c(-c4ccccc4)c3C#N)c3nn(-c4ccc(Cl)cc4)cc23)nn(-c2ccccc2)c1-c1ccccc1	7.9 µM
N#Cc1ccc(C(c2ccc(C#N)cc2)n2cncn2)cc1 [LETROZOLE]	0.15 µM

Tested on: not listed separately
Test: Growth inhibition of human Hs 578T cells after 48 hrs by sulforhodamine B assay
Assay type: functional
Settings: not given
Outline: as §2

SMILES	GI50
N#Cc1c(C(=O)/C=C/N2CCOCC2)nn(-c2ccccc2)c1-c1ccccc1	> 100 µM
CC(=O)c1nn(-c2ccccc2)cc1C(=O)c1nn(-c2ccccc2)c(-c2ccccc2)c1C#N	6.46 µM
N#Cc1c(-c2nnc(-c3nn(-c4ccccc4)c(-c4ccccc4)c3C#N)c3nn(-c4ccc(Cl)cc4)cc23)nn(-c2ccccc2)c1-c1ccccc1	9.72 µM
N#Cc1ccc(C(c2ccc(C#N)cc2)n2cncn2)cc1 [LETROZOLE]	2.17 µM

Tested on: OVCAR-8
Test: Growth inhibition of human OVCAR8 cells after 48 hrs by sulforhodamine B assay
Assay type: functional
Settings: OVCAR-8, 48 h
Outline: as §2

SMILES	GI50
N#Cc1c(C(=O)/C=C/N2CCOCC2)nn(-c2ccccc2)c1-c1ccccc1	> 100 µM
CC(=O)c1nn(-c2ccccc2)cc1C(=O)c1nn(-c2ccccc2)c(-c2ccccc2)c1C#N	62.8 µM
N#Cc1c(-c2nnc(-c3nn(-c4ccccc4)c(-c4ccccc4)c3C#N)c3nn(-c4ccc(Cl)cc4)cc23)nn(-c2ccccc2)c1-c1ccccc1	61.8 µM
N#Cc1ccc(C(c2ccc(C#N)cc2)n2cncn2)cc1 [LETROZOLE]	4.5 µM

Tested on: MDA-N
Test: Growth inhibition of human MDA-N cells after 48 hrs by sulforhodamine B assay
Assay type: functional
Settings: not given
Outline: as §2

SMILES	GI50
N#Cc1c(C(=O)/C=C/N2CCOCC2)nn(-c2ccccc2)c1-c1ccccc1	38.4 µM
CC(=O)c1nn(-c2ccccc2)cc1C(=O)c1nn(-c2ccccc2)c(-c2ccccc2)c1C#N	0.077 µM
N#Cc1c(-c2nnc(-c3nn(-c4ccccc4)c(-c4ccccc4)c3C#N)c3nn(-c4ccc(Cl)cc4)cc23)nn(-c2ccccc2)c1-c1ccccc1	2.26 µM
N#Cc1ccc(C(c2ccc(C#N)cc2)n2cncn2)cc1 [LETROZOLE]	1.61 µM

Tested on: Rattus norvegicus
Test: Antiestrogenic activity in Sprague-Dawley rat assessed as reduction in estradiol induced uterine weight 0.06 ug, po after 8 days relative to letrozole
Assay type: functional
Settings: not given
Outline: as §1

SMILES	potency ratio vs letrozole
N#Cc1c(C(=O)/C=C/N2CCOCC2)nn(-c2ccccc2)c1-c1ccccc1	2
CC(=O)c1nn(-c2ccccc2)cc1C(=O)c1nn(-c2ccccc2)c(-c2ccccc2)c1C#N	1.49
N#Cc1c(-c2nnc(-c3nn(-c4ccccc4)c(-c4ccccc4)c3C#N)c3nn(-c4ccc(Cl)cc4)cc23)nn(-c2ccccc2)c1-c1ccccc1	2
N#Cc1ccc(C(c2ccc(C#N)cc2)n2cncn2)cc1 [LETROZOLE]	1

Tested on: SK-OV-3
Test: Growth inhibition of human SKOV3 cells after 48 hrs by sulforhodamine B assay
Assay type: functional
Settings: SK-OV-3, 48 h
Outline: as §2

SMILES	GI50
N#Cc1c(C(=O)/C=C/N2CCOCC2)nn(-c2ccccc2)c1-c1ccccc1	33.8 µM
CC(=O)c1nn(-c2ccccc2)cc1C(=O)c1nn(-c2ccccc2)c(-c2ccccc2)c1C#N	39.8 µM
N#Cc1c(-c2nnc(-c3nn(-c4ccccc4)c(-c4ccccc4)c3C#N)c3nn(-c4ccc(Cl)cc4)cc23)nn(-c2ccccc2)c1-c1ccccc1	36.8 µM
N#Cc1ccc(C(c2ccc(C#N)cc2)n2cncn2)cc1 [LETROZOLE]	1.09 µM

Tested on: BT-549
Test: Growth inhibition of human BT549 cells after 48 hrs by sulforhodamine B assay
Assay type: functional
Settings: BT-549, 48 h
Outline: as §2

SMILES	GI50
N#Cc1c(C(=O)/C=C/N2CCOCC2)nn(-c2ccccc2)c1-c1ccccc1	41.4 µM
CC(=O)c1nn(-c2ccccc2)cc1C(=O)c1nn(-c2ccccc2)c(-c2ccccc2)c1C#N	> 100 µM
N#Cc1c(-c2nnc(-c3nn(-c4ccccc4)c(-c4ccccc4)c3C#N)c3nn(-c4ccc(Cl)cc4)cc23)nn(-c2ccccc2)c1-c1ccccc1	1.02 µM
N#Cc1ccc(C(c2ccc(C#N)cc2)n2cncn2)cc1 [LETROZOLE]	0.89 µM

Tested on: IGROV-1
Test: Growth inhibition of human IGROV1 cells after 48 hrs by sulforhodamine B assay
Assay type: functional
Settings: IGROV-1, 48 h
Outline: as §2

SMILES	GI50
N#Cc1c(C(=O)/C=C/N2CCOCC2)nn(-c2ccccc2)c1-c1ccccc1	88 µM
CC(=O)c1nn(-c2ccccc2)cc1C(=O)c1nn(-c2ccccc2)c(-c2ccccc2)c1C#N	96.8 µM
N#Cc1c(-c2nnc(-c3nn(-c4ccccc4)c(-c4ccccc4)c3C#N)c3nn(-c4ccc(Cl)cc4)cc23)nn(-c2ccccc2)c1-c1ccccc1	98 µM
N#Cc1ccc(C(c2ccc(C#N)cc2)n2cncn2)cc1 [LETROZOLE]	0.095 µM

Tested on: T47D
Test: Growth inhibition of human T47D cells after 48 hrs by sulforhodamine B assay
Assay type: functional
Settings: not given
Outline: as §2

SMILES	GI50
N#Cc1c(C(=O)/C=C/N2CCOCC2)nn(-c2ccccc2)c1-c1ccccc1	> 100 µM
CC(=O)c1nn(-c2ccccc2)cc1C(=O)c1nn(-c2ccccc2)c(-c2ccccc2)c1C#N	36.8 µM
N#Cc1c(-c2nnc(-c3nn(-c4ccccc4)c(-c4ccccc4)c3C#N)c3nn(-c4ccc(Cl)cc4)cc23)nn(-c2ccccc2)c1-c1ccccc1	16 µM
N#Cc1ccc(C(c2ccc(C#N)cc2)n2cncn2)cc1 [LETROZOLE]	0.44 µM

Tested on: MCF7
Test: Growth inhibition of human MCF7 cells after 48 hrs by sulforhodamine B assay
Assay type: functional
Settings: MCF7, 48 h
Outline: as §2

SMILES	GI50
N#Cc1c(C(=O)/C=C/N2CCOCC2)nn(-c2ccccc2)c1-c1ccccc1	5.49 µM
CC(=O)c1nn(-c2ccccc2)cc1C(=O)c1nn(-c2ccccc2)c(-c2ccccc2)c1C#N	25.7 µM
N#Cc1c(-c2nnc(-c3nn(-c4ccccc4)c(-c4ccccc4)c3C#N)c3nn(-c4ccc(Cl)cc4)cc23)nn(-c2ccccc2)c1-c1ccccc1	9.42 µM
N#Cc1ccc(C(c2ccc(C#N)cc2)n2cncn2)cc1 [LETROZOLE]	0.7 µM
